CAL PDZ FP-1 – CAL PDZ peptide-binding inhibitors, primary screen, biochemical, fluorescence polarization, Cer-tagged CAL PDZ, HTS | purified CAL PDZ, TMR-peptide fluorescence polarization, 1 h | inhibition, % at 20 µM | 330,000 compounds, 0.02% hits | AID 504414, 2011;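 active = highest replicate inhibition of at least 40%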;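 also: plate controls were DMSO neutral control wells for no effect and unlabeled competitor peptide control wells for full effect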
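System: purified tagged CAL PDZ domain construct (CerCALP). Schedule: 1 h incubation at room temperature before polarization reading. Medium: 25 mM sodium phosphate pH 7.4, 150 mM NaCl, TCEP, IgG, Thesit. Read-out: percent inhibition from loss of millipolarization. Measured by: FP readout, S and P plane fluorescence. Probe or stimulus: fluorescent TMR peptide probe.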
RAD54 inh – inhibitors of human RAD54 branch migration, primary screen, biochemical, fluorescence, single point | DNA repair and recombination protein RAD54-like (Homo sapiens), Q92698 | RAD54 Holliday junction branch migration, FAM/BHQ fluorescence | inhibition, % at 10.4 µM | 360,000 compounds, 0.14% hits | AID 602329, 2012;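 active = mean normalized replicate activity at least 40 and at least half of replicates scoring 40 or more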;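 also: 0% = median of neutral control wells and 100% = median of positive control wells; inhibitors cause a drop in the FAM fluorescence signal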
Target sequence (Q92698 whole entry, looked up): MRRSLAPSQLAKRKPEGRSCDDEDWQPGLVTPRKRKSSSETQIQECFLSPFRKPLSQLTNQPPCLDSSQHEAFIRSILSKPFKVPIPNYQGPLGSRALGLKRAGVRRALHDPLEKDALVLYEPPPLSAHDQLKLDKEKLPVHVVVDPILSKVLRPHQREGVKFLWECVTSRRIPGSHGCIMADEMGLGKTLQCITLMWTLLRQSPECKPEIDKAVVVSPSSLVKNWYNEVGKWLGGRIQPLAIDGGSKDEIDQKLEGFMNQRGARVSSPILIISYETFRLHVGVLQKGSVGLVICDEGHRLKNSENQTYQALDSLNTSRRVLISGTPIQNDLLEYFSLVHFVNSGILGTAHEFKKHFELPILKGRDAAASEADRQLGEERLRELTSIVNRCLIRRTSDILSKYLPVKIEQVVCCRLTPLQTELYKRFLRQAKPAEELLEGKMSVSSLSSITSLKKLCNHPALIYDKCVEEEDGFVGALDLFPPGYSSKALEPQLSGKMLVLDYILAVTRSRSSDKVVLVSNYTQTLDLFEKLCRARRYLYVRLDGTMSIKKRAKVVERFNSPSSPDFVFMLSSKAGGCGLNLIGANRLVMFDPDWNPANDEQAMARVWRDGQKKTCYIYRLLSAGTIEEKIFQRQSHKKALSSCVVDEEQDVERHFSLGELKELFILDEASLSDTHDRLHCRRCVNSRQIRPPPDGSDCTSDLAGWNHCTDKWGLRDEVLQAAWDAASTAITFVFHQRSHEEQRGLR
RAD52 inh – RAD52 DNA annealing inhibitors, primary screen, biochemical, FRET, single point, set 2; recombinant RAD52 DNA annealing, FRET fluorescence; inhibition, % at 18.7 µM; 360,000 compounds, 0.46% hits; AID 651710, 2012;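 active = every replicate showing at least 50% inhibition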
PDI inh – inhibitors of human PDI, primary screen, biochemical, turbidity, single point, plate reader | PDI insulin aggregation turbidity, A650, 90 min | inhibition, % at 10 µM | 350,000 compounds, 0.052% hits | AID 588391, 2011;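 active = mean inhibition across replicates of 30% or more, whatever share of single replicates reach that level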
ERp5 inh – inhibitors of ERp5-driven insulin aggregation, primary screen, biochemical, turbidity, absorbance 650 nm, single point; 90 min; Protein disulfide-isomerase A6 (Homo sapiens), Q15084; 350,000 compounds, 0.05% hits; inhibition, % at 9.99 µM;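 active = mean replicate inhibition above about 25%, with every replicate also reaching it, limit read from the data, passing the limit was not always enough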
CAL PDZ FP-2 – untagged CAL PDZ binding inhibitors, primary screen, biochemical, fluorescence polarization, HTS | Golgi-associated PDZ and coiled-coil motif-containing protein (Homo sapiens), Q9HD26 | purified CAL PDZ, TMR-peptide fluorescence polarization, 1 h | inhibition, % at 24.9 µM | 300,000 compounds, 0.92% hits;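 active = mean inhibition of at least 30% with at least half of replicates also reaching 30%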;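 also: 0% = DMSO neutral control and 100% = excess unlabeled competitor peptide PRC23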
Numbers without * were called inactive; . = no result shown; ! = not active in a repeat. Sampled rows, rich in hits. Any-hit rate of the full collection: about 1%.

SMILES	CAL PDZ FP-1	RAD54 inh	RAD52 inh	PDI inh	ERp5 inh	CAL PDZ FP-2
COc1ccc2c3c([nH]c2c1)[C@H](CO)N(Cc1ccccc1Cl)CC31CN(C(C)=O)C1	.	.	-31	.	0	.
C[C@@H]1CCCCO[C@@H](CN(C)Cc2ccc3c(c2)OCO3)[C@@H](C)CN([C@@H](C)CO)C(=O)c2cc(NS(=O)(=O)c3ccc(Cl)cc3)ccc2O1	.	0	58*!	.	-4	.
C[C@H]1CN([C@@H](C)CO)C(=O)c2cc(C#CC3CCCCC3)cnc2O[C@@H]1CN(C)S(=O)(=O)c1ccc(F)cc1	.	4	11	.	3	.
O=C(NC1Cc2ccccc2C1)[C@@H]1[C@@H](CO)[C@@H]2Cn3c(cccc3=O)[C@H]1N2Cc1ccccc1F	.	23	.	.	.	.
CCN(C(=O)c1ccc(NC(=O)c2ccco2)cc1)c1ccccc1	-1	7	-6	1	-1	57*
COc1ccc(C(=O)NCc2nnc(SCC(=O)Nc3ccccc3OC)o2)cc1	-1	1	-16	4	-3	56*
C[C@H]1CCCCO[C@@H](CN(C)CC2CCCCC2)[C@@H](C)CN([C@@H](C)CO)C(=O)c2cc(NC(=O)NC3CCCCC3)ccc2O1	.	14	.	.	.	.
C[C@H](CO)N1C[C@H](C)[C@H](CN(C)C(=O)Nc2ccc(C(F)(F)F)cc2)Oc2ccc(NC(=O)Nc3ccc4c(c3)OCO4)cc2C1=O	.	-2	0	.	6	.
C[C@@H]1CCCCO[C@@H](CN(C)C(=O)Nc2cccc3ccccc23)[C@@H](C)CN([C@@H](C)CO)C(=O)c2cc(NC(=O)Nc3ccc(C(F)(F)F)cc3)ccc2O1	.	.	-4	.	7	.
Cc1ccccc1C(=O)Nc1sc(C)c(C)c1C(=O)c1ccccc1	0	-4	.	0	.	-1
CC(NC(=O)c1ccc(Br)o1)c1ccc(-n2ccnc2)cc1 (centres undefined)	-1	.	-7	0	-3	35*
CO[C@H]1CN(C)C(=O)c2ccc(NC(=O)c3cccc(F)c3)cc2OC[C@@H](C)N(C)C[C@@H]1C	.	2	-4	.	0	.
CCCC(=O)Nc1ccc2c(c1)C(=O)N(C)[C@@H]1CC[C@@H](CC(=O)Nc3cn(C)nc3C)O[C@H]1CO2	.	-3	-10	.	6	.
C[C@H]1CN([C@@H](C)CO)C(=O)c2cc(NC(=O)C3CC3)ccc2O[C@H]1CN(C)S(=O)(=O)c1cn(C)cn1	.	4	-2	.	-3	.
COc1ccc(NC(=O)Nc2ccc3c(c2)C(=O)N([C@@H](C)CO)C[C@@H](C)[C@H](CN(C)Cc2ccccc2)OCCCC[C@H](C)O3)cc1	.	1	52*	.	-2	.
O=C1NC[C@H](Cc2ccc(O)cc2)N(CC2CCCCC2)C1=O	-1	-1	-5	34*	6	0
Cc1cc(=O)n2nc(N3CCC(C(=O)NCc4cccc(Br)c4)CC3)sc2n1	-1	-5	-14	-2	7	119*
Cc1cccnc1NC(=O)CSc1nnc(CNC(=O)c2cccc([N+](=O)[O-])c2)n1C	-2	-12	-15	-4	-4	42*
COc1ccc(CN(C)C[C@@H]2OCCCC[C@@H](C)Oc3ccc(NC(=O)Nc4ccc(C(F)(F)F)cc4)cc3C(=O)N([C@H](C)CO)C[C@@H]2C)cc1	.	-9	42	.	-1	.
COc1ccc(C#Cc2ccc3c(c2)[C@H]2[C@H](CCN2Cc2ccncc2)[C@@H](CO)N3)cc1	.	.	63*	.	0	.
CC(O)CNCCNCc1cccs1 (centres undefined)	14	-5	-18	-3	3	47*
CCOc1cccc2sc(N(CCCN(C)C)C(=O)c3ccc(S(=O)(=O)N(C)Cc4ccccc4)cc3)nc12	-5	10	42	7	-6	-1
COc1cccc(NC(=O)Nc2ccc3c(c2)OC[C@H](C)NC[C@@H](C)[C@H](OC)CN(C)C3=O)c1	.	-5	26	.	10	.
NS(=O)(=O)c1ccc(NC(=O)COC(=O)CCC2CCCCC2)cc1	-2	8	.	-10	.	0
C[C@@H]1CN([C@@H](C)CO)C(=O)Cc2cc(NS(C)(=O)=O)ccc2O[C@@H]1CN(C)Cc1ccc(C(=O)O)cc1	.	-2	-3	.	1	.

Screening data as filed in PubChem BioAssay.
